In paper PMC5915676 (Cell chemical biology, 2016):
Positions count from the first letter of the chain named. “Also recorded” adds a separate entry of the source. Like-named read-outs stand apart in the source and are kept apart here.

Columns and labels:
[1] = system: SKOV3 GFP KO control cells; assay: 6-day proliferation assay; format: cell-based, human; conditions: 50 μM PKUMDL-WQ-2201, 6 days
Procedure, shortened: (§1)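 SKOV3 control (sgRNA against GFP) and PHGDH knockout cells were used. Knockout was made by lentiCRISPR with an exon 8 sgRNA, puromycin selection and single-cell clones, and was western-validated. Cells were grown in RPMI-1640 with 10% FBS and plated at 10,000 cells/well in triplicate. After 24 h they received DMSO or compound, and viable cells were counted daily for 6 days by trypan-blue exclusion on a hemocytometer. Data are mean ± SEM, n=3 biological replicates, two-tailed Student's t-test.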

MDA-MB-231 cells = assay: MTT cell viability assay; format: cell-based, human; conditions: read-out: EC50 (cell viability), MDA-MB-231, 72 h
MDA-MB-231 xenografts = assay: MDA-MB-231 xenograft mouse model; format: in vivo, NOD.CB17 Scid/J mice; conditions: 20 mg/kg/day IP
MCF-10A cells = assay: MTT cell viability assay; format: cell-based, human
MDA-MB-468 xenografts = assay: MDA-MB-468 xenograft mouse model; format: in vivo, NOD.CB17 Scid/J mice; conditions: 20, 10 and 5 mg/kg/day IP, 30 days of drug delivery, vs vehicle
ZR-75-1 cells = assay: MTT cell viability assay; format: cell-based, human; conditions: selectivity, PHGDH amplified vs non-dependent line
[2] = Body weight of xenograft mice during treatment; format: in vivo; conditions: over the course of the xenograft experiments
HCC70 cells = assay: MTT cell viability assay; format: cell-based, human; conditions: read-out: EC50, antitumor activity (cell viability), HCC70, 72 h
PHGDH mutant T59A = target: T1, PHGDH mutant T59A (Homo sapiens, UniProt O43175, T60A); assay: PHGDH enzyme assay, mutant T59A; format: biochemical; conditions: read-out: IC50, PHGDH enzyme inhibition
T1 sequence (O43175 1-533 T60A): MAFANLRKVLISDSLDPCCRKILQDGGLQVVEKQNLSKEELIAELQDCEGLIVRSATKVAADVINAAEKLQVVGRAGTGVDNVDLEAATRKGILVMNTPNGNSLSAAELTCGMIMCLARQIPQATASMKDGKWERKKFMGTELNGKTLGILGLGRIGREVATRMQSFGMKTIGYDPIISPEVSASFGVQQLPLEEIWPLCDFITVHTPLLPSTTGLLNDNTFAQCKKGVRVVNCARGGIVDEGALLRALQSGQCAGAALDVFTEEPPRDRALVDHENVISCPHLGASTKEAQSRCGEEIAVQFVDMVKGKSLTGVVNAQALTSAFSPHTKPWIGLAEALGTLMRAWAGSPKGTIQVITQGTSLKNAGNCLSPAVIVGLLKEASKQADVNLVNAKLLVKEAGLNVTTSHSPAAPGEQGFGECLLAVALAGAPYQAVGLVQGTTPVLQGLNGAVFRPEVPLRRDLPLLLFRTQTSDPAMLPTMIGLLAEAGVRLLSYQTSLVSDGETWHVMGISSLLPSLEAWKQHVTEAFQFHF
Procedure, shortened: (§2)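 Point mutants were made by QuikChange site-directed mutagenesis of pET-21a(+) wild-type human PHGDH and sequence-verified. Each was expressed in E. coli and purified like the wild type, then assayed for activity and inhibition in the same PSAT1-coupled PHGDH assay.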

PHGDH mutant T56AK57A = target: T2, PHGDH mutant T56AK57A (Homo sapiens, UniProt O43175, K58A/T57A); assay: PHGDH enzyme assay, mutant T56AK57A; format: biochemical; conditions: read-out: IC50, PHGDH enzyme inhibition
T2 sequence (O43175 1-533 T57A/K58A): T1 sequence (O43175 1-533 T60A) with T57A, K58A, A60T
Procedure, shortened: as §2

MDA-MB-468 cells [3] = assay: MTT cell viability assay; format: cell-based, human; conditions: read-out: EC50, antitumor activity (cell viability), MDA-MB-468, 72 h
MCF-7 cells = assay: MTT cell viability assay; format: cell-based, human; conditions: read-out: EC50 (cell viability), MCF-7, 72 h
PHGDH = target: T3, PHGDH (Homo sapiens, UniProt O43175); assay: PHGDH enzyme assay coupled with PSAT1 reaction; format: biochemical
T3 sequence (O43175 1-533): T1 sequence (O43175 1-533 T60A) with A60T
Procedure, shortened: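 Full-length human PHGDH and PSAT1 were His-purified from E. coli BL21(DE3) (pET21a(+)) by Ni-NTA then gel filtration. PHGDH activity was measured coupled to the upstream PSAT1 reaction. For cofactor competition, enzyme was preincubated 10 min at 25°C with NADH and compound, and Pser was added to start the reaction. For combinations, fixed first-compound levels (0–200 μM) were mixed with second-compound series (0–200 μM) and preincubated with enzyme.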

[4] = system: serine biosynthesis pathway in SKOV3 GFP KO cells; assay: U-13C-glucose stable isotope labeling, LC-HRMS; format: cell-based, human
[5] = system: panel of cancer cell lines along with one immortalized human breast epithelial cell line; assay: MTT cell viability assay, cell line panel; format: cell-based
SKOV3 PHGDH KO cells = assay: 6-day proliferation assay; format: cell-based, human; conditions: 50 μM PKUMDL-WQ-2201, 6 days
Procedure, shortened: as §1

MDA-MB-468 cells [6] = conditions: 30 μM, ref Mullarky et al., 2016, cited from earlier work
[7] = ref Mullarky et al., 2016; cited from earlier work
[8] = 37 μM PKUMDL-WQ-2101, 291 μM PKUMDL-WQ-2201, 24 h treatment

In the case of `CCNC(=S)N/N=C/c1ccc(-c2ccc(C(=O)O)c(Cl)c2)o1` [PKUMDL-WQ-2201], the cell growth [1] is reported as “suppressed”, the EC50 (MDA-MB-231 cells) is reported as > 200 µM and the tumor growth (MDA-MB-231 xenografts) is reported as “neither PKUMDL-WQ-2101 nor PKUMDL-WQ-2201 affected tumor growth”. The cytotoxic effects (MCF-10A cells) was “weak cytotoxic effects”, the tumor growth (MDA-MB-468 xenografts) was “substantial inhibitory effects; also recorded: significantly suppressed the growth of tumors” and the “fold more active in MDA-MB-468 and HCC70 than in ZR-75-1” value (ZR-75-1 cells) was 13- to 18 fold. For the same compound, the “body weight (tolerability)” value [2] was “able to maintain normal body weight”, the EC50 (HCC70 cells) was 10 µM and the IC50 (PHGDH mutant T59A) was 69 ± 40 µM. For the same compound, the IC50 (PHGDH mutant T56AK57A) was > 300 µM, the EC50 (MDA-MB-468 cells [3]) was 6.9 µM and the EC50 (MCF-7 cells) was > 200 µM. For the same compound, the “combination effect on PHGDH inhibition (Combination Index)” value (PHGDH; PKUMDL-WQ-2101 kept at 25 μM, PKUMDL-WQ-2201 1 to 200 μM) was “synergistic interactions”, the “combination effect on PHGDH inhibition (Combination Index)” value (PHGDH; PKUMDL-WQ-2202 kept at 25 μM, PKUMDL-WQ-2201 varied) was “antagonism” and the “competition with cofactor NADH” value (PHGDH; compound 50 μM, NADH 5 to 40 μM) was “did not bound in the cofactor site”. The IC50 (PHGDH; read-out: IC50, PHGDH enzyme inhibition, WT PHGDH) was 35.7 ± 8.6 µM, the “m+2, m+6 and m+7 glucose labeling in UTP and ATP” value [4, 8] was “decreases” and the “m+2 glucose incorporation into glutathione” value [4, 8] was “decreases in m+2”. The “reduction of glucose incorporation into serine and glycine” value ([4]; about IC50 (37 μM PKUMDL-WQ-2101, 291 μM PKUMDL-WQ-2201), 24 h treatment) was “more than 50%”, the “bioactivity in the other three PHGDH non-amplified breast cancer cell lines” value ([5]; lines other than ZR-75-1) was “No bioactivities” and the EC50 ([5]; read-out: EC50 in PHGDH amplified breast cancer cells, serine-replete media) was < 10 µM. The cell growth (SKOV3 PHGDH KO cells) was “remained unaffected”.
For CBR-5884, the “inhibition of growth of MDA-MB-468 cells” value (MDA-MB-468 cells [6]; serine-deplete media) is given as 80% to 90%, the “inhibition of growth of MDA-MB-468 cells” value (MDA-MB-468 cells [6]; serine-replete media) is given as 35% to 60% and the “stability in mouse plasma” value [7] is given as “unstable in mouse plasma”.
